Reference: ChEMBL document CHEMBL4680253, “Hybrids of MEK inhibitor and NO donor as multitarget antitumor drugs” (Eur J Med Chem, 2020)
pIC50: −log10 of the molar value. The source made the active and inactive calls. No cut-off for these calls is given here.

What was measured:
HCT-116 = assay: Antiproliferative activity against human HCT116 cells harboring KRAS G13D mutant assessed as inhibition of cell viability after 96 hrs by Celltiter-Glo assay; assay type: functional, cell-based; conditions: HCT-116, 96 h
A549 = assay: Antiproliferative activity against human A549 cells harboring KRAS G12S mutant assessed as inhibition of cell viability after 96 hrs by Celltiter-Glo assay; assay type: functional, cell-based; conditions: A549, 96 h
HL-60 = assay: Antiproliferative activity against human HL60 cells harboring NRAS […] mutant assessed as inhibition of cell viability after 96 hrs by Celltiter-Glo assay; assay type: functional, cell-based; conditions: HL-60, 96 h
[1] = Antiproliferative activity against human A375 cells harboring BRAF V600E mutant assessed as inhibition of cell viability after 96 hrs by Celltiter-Glo assay; assay type: functional, cell-based, A375/R; conditions: A-375, 96 h
MDA-MB-231 [2] = assay: Antiproliferative activity against human MDA-MB-231 cells harboring KRAS G13D/BRAF G464V mutant assessed as inhibition of cell viability after 96 hrs by Celltiter-Glo assay; assay type: functional, cell-based; conditions: MDA-MB-231, 96 h
[3] = Prodrug release in human HCT-116 cells assessed as increase in intracellular NO level at 100 uM measured after 2 hr by DAF-FM DA reagent based laser confocal scanning microscopy; conditions: hct-116, 2 h
MDA-MB-231 [4] = assay: Induction of apoptosis in human MDA-MB-231 cells assessed as necrotic cells at 10 uM incubated for 24 hrs by AnnexinV-FITC and propidium iodide staining based flow cytometry (reference value: 1.084%); assay type: functional
MDA-MB-231 [5] = assay: Induction of apoptosis in human MDA-MB-231 cells assessed as viable cells at 1 uM incubated for 24 hrs by AnnexinV-FITC and propidium iodide staining based flow cytometry (reference value: 90.962%); assay type: functional; conditions: read-out: Activity
[6] = molecular target: T1, Dual specificity mitogen-activated protein kinase kinase; MEK1/2 (Homo sapiens) (UniProt P36507+Q02750); assay: Inhibition of MEK in human A549 cells assessed as reduction in ERK phosphorylation at 1 uM incubated for 2 hrs by Western blot analysis; assay type: cell-based
T1 sequence (P36507 whole entry, looked up): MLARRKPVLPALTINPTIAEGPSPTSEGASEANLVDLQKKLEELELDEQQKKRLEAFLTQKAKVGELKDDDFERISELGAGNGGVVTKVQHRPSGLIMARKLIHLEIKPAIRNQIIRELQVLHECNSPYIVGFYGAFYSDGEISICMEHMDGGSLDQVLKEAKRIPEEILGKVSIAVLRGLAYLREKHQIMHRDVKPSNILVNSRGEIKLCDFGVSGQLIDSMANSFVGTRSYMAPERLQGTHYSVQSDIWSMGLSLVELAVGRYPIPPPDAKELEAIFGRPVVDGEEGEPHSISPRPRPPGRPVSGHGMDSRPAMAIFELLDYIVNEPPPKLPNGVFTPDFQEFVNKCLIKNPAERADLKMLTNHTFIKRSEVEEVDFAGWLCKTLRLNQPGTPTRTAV
T1 sequence (Q02750 whole entry, looked up): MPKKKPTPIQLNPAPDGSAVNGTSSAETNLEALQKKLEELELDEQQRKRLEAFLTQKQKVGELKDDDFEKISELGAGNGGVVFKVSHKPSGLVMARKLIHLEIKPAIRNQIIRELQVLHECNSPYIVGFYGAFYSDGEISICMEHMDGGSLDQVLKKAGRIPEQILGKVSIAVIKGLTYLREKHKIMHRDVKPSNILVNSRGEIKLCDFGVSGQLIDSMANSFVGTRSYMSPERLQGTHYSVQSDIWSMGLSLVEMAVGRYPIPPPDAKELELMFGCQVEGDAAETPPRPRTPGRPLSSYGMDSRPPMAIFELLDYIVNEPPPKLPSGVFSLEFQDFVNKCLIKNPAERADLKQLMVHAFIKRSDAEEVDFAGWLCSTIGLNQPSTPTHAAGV
How it was run: (§1)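 A549 cells in RPMI-1640 with 10% FBS, treated 2 h. Cells lysed in RIPA with protease/phosphatase inhibitors on ice for 20 min. Equal protein run on 4-20% SDS-PAGE and blotted to PVDF. Membranes blocked in 5% milk, then probed overnight at 4 °C with rabbit mAbs to pMEK, MEK, pERK and ERK, followed by HRP secondary. GAPDH used as loading control.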

L02 = assay: Cytotoxicity against human HL7702 cells assessed as reduction in cell viability after 96 hrs by Celltiter-Glo assay; assay type: cell-based; conditions: L02, 96 h
How it was run: (§2)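 Cells kept at 37 °C in humidified 5% CO2 with 10% FBS; Vero in DMEM, HL7702 in RPMI-1640. Compounds added to plated cells and incubated 96 h at 37 °C. Viability read by CellTiter-Glo reagent added directly to the wells. IC50 fitted from the readings.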

MDA-MB-231 [7] = assay: Induction of apoptosis in human MDA-MB-231 cells assessed as early apoptotic cells at 1 uM incubated for 24 hrs by AnnexinV-FITC and propidium iodide staining based flow cytometry (reference value: 4.4%); assay type: functional
Vero = assay: Cytotoxicity against African green monkey Vero cells assessed as reduction in cell viability after 96 hrs by Celltiter-Glo assay; assay type: cell-based; conditions: Chlorocebus sabaeus; how it was run: as §2
MDA-MB-231 [8] = assay: Induction of apoptosis in human MDA-MB-231 cells assessed as early apoptotic cells at 10 uM incubated for 24 hrs by AnnexinV-FITC and propidium iodide staining based flow cytometry (reference value: 4.4%); assay type: functional
[9] = molecular target: T1, Dual specificity mitogen-activated protein kinase kinase; MEK1/2 (Homo sapiens); assay: Inhibition of MEK in human MDA-MB-231 cells assessed as reduction in MEK phosphorylation at 1 to 10 uM incubated for 2 hrs by Western blot analysis; assay type: cell-based; conditions: dose 1-10 µM
How it was run: (§3)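 MDA-MB-231 in RPMI-1640 with 10% FBS. Dose series at 1, 3 and 10 µM for 2 h or 24 h; time course at 1 µM or 10 µM over several time points. RIPA lysates with protease/phosphatase inhibitors, equal protein on 4-20% SDS-PAGE, PVDF transfer, 5% milk block. Probed overnight at 4 °C for pMEK, MEK, pERK and ERK, then HRP secondary.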

[10] = molecular target: T1, Dual specificity mitogen-activated protein kinase kinase; MEK1/2 (Homo sapiens); assay: Inhibition of MEK in human A549 cells assessed as reduction in MEK phosphorylation at 10 uM incubated for 2 hrs by Western blot analysis; assay type: cell-based; how it was run: as §1
[11] = molecular target: T1, Dual specificity mitogen-activated protein kinase kinase; MEK1/2 (Homo sapiens); assay: Inhibition of MEK in human MDA-MB-231 cells assessed as reduction in ERK phosphorylation at 1 to 10 uM incubated for 2 hrs by Western blot analysis; assay type: cell-based; conditions: dose 1-10 µM; how it was run: as §3
MDA-MB-231 [12] = assay: Induction of apoptosis in human MDA-MB-231 cells assessed as necrotic cells at 1 uM incubated for 24 hrs by AnnexinV-FITC and propidium iodide staining based flow cytometry (reference value: 1.084%); assay type: functional
MDA-MB-231 [13] = assay: Induction of apoptosis in human MDA-MB-231 cells assessed as late apoptotic cells at 1 uM incubated for 24 hrs by AnnexinV-FITC and propidium iodide staining based flow cytometry (reference value: 3.54%); assay type: functional
MDA-MB-231 [14] = assay: Induction of apoptosis in human MDA-MB-231 cells assessed as viable cells at 10 uM incubated for 24 hrs by AnnexinV-FITC and propidium iodide staining based flow cytometry (reference value: 90.962%); assay type: functional; conditions: read-out: Activity
MDA-MB-231 [15] = assay: Induction of apoptosis in human MDA-MB-231 cells assessed as late apoptotic cells at 10 uM incubated for 24 hrs by AnnexinV-FITC and propidium iodide staining based flow cytometry (reference value: 3.54%); assay type: functional

pIC50 (HCT-116) | pIC50 (A549) | pIC50 (HL-60) | pIC50 (MDA-MB-231 [2]) | Drug metabolism [3] | inhibition [6] | inhibition [9] | inhibition [10] | inhibition [11] | Compound | pIC50 [1] | Activity (MDA-MB-231 [4]) [%] | viability at 1 µM (MDA-MB-231 [5]) [%] | pIC50 (L02) | Activity (MDA-MB-231 [7]) [%] | pIC50 (Vero) | Activity (MDA-MB-231 [8]) [%] | Activity (MDA-MB-231 [12]) [%] | Activity (MDA-MB-231 [13]) [%] | viability at 10 µM (MDA-MB-231 [14]) [%] | Activity (MDA-MB-231 [15]) [%]
7.72 | 6.34 | 8.52 | 7.74 |  |  |  |  |  | CC(=O)Nc1cccc(-n2c(=O)n(C3CC3)c(=O)c3c(Nc4ccc(I)cc4F)n(C)c(=O)c(C)c32)c1 [TRAMETINIB] | 8.62 |  |  |  |  |  |  |  |  |  | 
6.15 | 5.64 | 6.51 | 6.42 | Metabolite_Detected |  |  |  |  | COCCNS(=O)(=O)Nc1cccc(Cc2c(C)c3ccc(OCCOc4no[n+]([O-])c4S(=O)(=O)c4ccccc4)cc3oc2=O)c1F | 6.27 |  |  |  |  |  |  |  |  |  | 
5.27 | < 5.30 |  | 5.72 | Metabolite_Notdetected |  |  |  |  | CNS(=O)(=O)Nc1cccc(Cc2c(C)c3ccc(OCCCO)cc3oc2=O)c1F |  |  |  |  |  |  |  |  |  |  | 
5.46 | < 5.30 | 7.00 | 5.66 | Metabolite_Notdetected |  |  |  |  | CNS(=O)(=O)Nc1cccc(Cc2c(C)c3ccc(OCCO)cc3oc2=O)c1F | 6.82 |  |  |  |  |  |  |  |  |  | 
6.14 | 5.59 | 6.54 | 6.74 | Metabolite_Detected |  |  |  |  | CCNS(=O)(=O)Nc1cccc(Cc2c(C)c3ccc(OCCOc4no[n+]([O-])c4S(=O)(=O)c4ccccc4)cc3oc2=O)c1F | 6.27 |  |  |  |  |  |  |  |  |  | 
6.00 | 5.43 | 5.25 | 6.51 | Metabolite_Detected |  |  |  |  | CONS(=O)(=O)Nc1cccc(Cc2c(C)c3ccc(OCCOc4no[n+]([O-])c4S(=O)(=O)c4ccccc4)cc3oc2=O)c1F | 6.06 |  |  |  |  |  |  |  |  |  | 
7.28 | 5.91 | 8.22 | 6.77 | Metabolite_Notdetected | Active | Active | Active | Active | CNS(=O)(=O)Nc1nccc(Cc2c(C)c3ccc(Oc4ncccn4)cc3oc2=O)c1F [AVUTOMETINIB] | 7.77 | 0.57 | 88.8 | 4.76 | 8.45 | < 4.30 | 7.32 | 0.87 | 1.92 | 89.7 | 2.37
6.12 | 5.58 | 6.19 | 6.57 | Metabolite_Detected |  |  |  |  | Cc1c(Cc2cccc(NS(=O)(=O)NCCC#N)c2F)c(=O)oc2cc(OCCOc3no[n+]([O-])c3S(=O)(=O)c3ccccc3)ccc12 | 6.18 |  |  |  |  |  |  |  |  |  | 
4.99 | < 5.30 | 6.11 | 5.11 | Metabolite_Notdetected |  |  |  |  | Cc1c(Cc2cccc(NS(=O)(=O)NCC(F)(F)F)c2F)c(=O)oc2cc(OCCO)ccc12 | 6.03 |  |  |  |  |  |  |  |  |  | 
5.19 | < 5.30 | 6.60 | 5.52 | Metabolite_Notdetected |  |  |  |  | COCCNS(=O)(=O)Nc1cccc(Cc2c(C)c3ccc(OCCO)cc3oc2=O)c1F | 6.44 |  |  |  |  |  |  |  |  |  | 
